18 molecules from ChEMBL document CHEMBL1806362, “Synthesis of some new [1,2,4]triazolo[3,4-b][1,3,4]thiadiazines and [1,2,4]triazolo[3,4-b][1,3,4] thiadiazoles starting from 5-nitro-2-furoic acid and evaluation of their antimicrobial activity” (Bioorg Med Chem, 2011) can be followed below.

The test system of one test is Staphylococcus aureus. Kind of test: Antibacterial activity against Staphylococcus aureus after 24 hrs by broth dilution method. Type of test: functional. The gist of the method: (§1)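 NCCLS broth dilution in 96-well microtitre plates. Inoculum adjusted with sterile saline to 1.0×10^5 c.f.u./ml. Compounds dissolved in DMSO, with a broth-plus-DMSO solvent control. Incubated 24 h at 37 °C. MIC is the lowest concentration without visible growth. For MBC, clear wells were plated on Mueller Hinton agar for 24 h at 37 °C; MBC is the lowest concentration with no colonies. Duplicates, repeated three times; values in μg/ml.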

In the next test the test system is Escherichia coli. Kind of test: Antibacterial activity against Escherichia coli after 24 hrs by broth dilution method. The test is classed as functional. The procedure, abridged:
as §1

The subject of another test is HCT-116. Kind of test: Cytotoxicity against human HCT116 cells after 48 hrs by sulforhodamine B assay. The conditions noted are these: HCT-116, 48 h. Type of test: functional, cell-based. The gist of the method: (§2)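 SRB assay. Cells seeded at 10⁴ cells/well and left 24 h to attach. Exposed to 0, 1, 2.5, 5 and 10 μg/ml for 48 h at 37 °C in humidified 5% CO₂. Fixed with trichloroacetic acid and stained 30 min with 0.4% SRB in 1% acetic acid. Washed with 1% acetic acid; bound dye extracted with Tris EDTA and absorbance read. IC50 taken from surviving fraction versus concentration curves.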

Another test concerns HepG2. Kind of test: Cytotoxicity against human HepG2 cells after 48 hrs by sulforhodamine B assay. Conditions: HepG2, 48 h. The test is classed as functional, cell-based. The gist of the method:
as §2

≈ marks a conversion by molar mass, not a printed value.

In the test with Staphylococcus aureus, `Nn1c(S)nnc1-c1ccc([N+](=O)[O-])o1` came in with an MBC of 200 µg/mL (≈ 880 µM) and an MIC of 50 µg/mL (≈ 220 µM). For the same molecule, in the test with Escherichia coli, the minimal bactericidal concentration (MBC) turned out to be 200 µg/mL (≈ 880 µM) and inhibition of growth (MIC) required 25 µg/mL (≈ 110 µM).
For `O=[N+]([O-])c1ccc(-c2nnc3n2NC(c2ccc[nH]2)S3)o1` (stereo unspecified), in the test on Staphylococcus aureus, the MBC amounted to 200 µg/mL (≈ 657 µM) and the MIC amounted to 25 µg/mL (≈ 82.2 µM). In the test on Escherichia coli, this molecule returned an MBC of 200 µg/mL (≈ 657 µM) and an MIC of 25 µg/mL (≈ 82.2 µM).
As to `O=[N+]([O-])c1ccc(-c2nnc3n2NC(c2ccco2)S3)o1` (stereo unspecified), in the test with Staphylococcus aureus, the MBC was 200 µg/mL (≈ 655 µM) and the minimal inhibitory concentration (MIC) came out at 25 µg/mL (≈ 81.9 µM). In the test with Escherichia coli, the MBC came out at 200 µg/mL (≈ 655 µM) and it took 25 µg/mL (≈ 81.9 µM) to inhibit growth (MIC).
`O=[N+]([O-])c1ccc(-c2nnc3n2NC(c2ccc([N+](=O)[O-])o2)S3)o1` (stereo unspecified): in the test on Staphylococcus aureus, the MBC was 200 µg/mL (≈ 571 µM) and the MIC was 25 µg/mL (≈ 71.4 µM). In the test with Escherichia coli, this molecule had a minimal bactericidal concentration (MBC) of 200 µg/mL (≈ 571 µM) and an MIC of 25 µg/mL (≈ 71.4 µM).
In the test with Staphylococcus aureus, `O=[N+]([O-])c1ccc(-c2nnc3n2NC(c2cccs2)S3)o1` (stereo unspecified) came in with an MBC of 200 µg/mL (≈ 622 µM) and a minimal inhibitory concentration (MIC) of 25 µg/mL (≈ 77.8 µM). In the test on Escherichia coli, this molecule came in with an MBC of 200 µg/mL (≈ 622 µM) and a minimal inhibitory concentration (MIC) of 50 µg/mL (≈ 156 µM).
Take `O=[N+]([O-])c1ccc(-c2nnc3n2NC(c2ccc([N+](=O)[O-])s2)S3)o1` (stereo unspecified): in the test on Staphylococcus aureus, the MBC worked out at 200 µg/mL (≈ 546 µM) and the MIC stood at 25 µg/mL (≈ 68.2 µM). In addition, in the test on Escherichia coli, the MBC stood at 200 µg/mL (≈ 546 µM) and the MIC was 50 µg/mL (≈ 136 µM).
As to `CCNc1nn2c(-c3ccc([N+](=O)[O-])o3)nnc2s1`, in the test with Staphylococcus aureus, the minimum bactericidal concentration (MBC) is 100 µg/mL (≈ 357 µM) and inhibition of growth (MIC) required 25 µg/mL (≈ 89.2 µM). In the test with Escherichia coli, this molecule had an MBC of 200 µg/mL (≈ 714 µM) and an MIC of 25 µg/mL (≈ 89.2 µM).
Regarding `CCCCNc1nn2c(-c3ccc([N+](=O)[O-])o3)nnc2s1`, in the test on Staphylococcus aureus, the MBC came out at 200 µg/mL (≈ 649 µM) and the minimal inhibitory concentration (MIC) was 25 µg/mL (≈ 81.1 µM). In the test with Escherichia coli, this molecule yielded an MBC of 100 µg/mL (≈ 324 µM) and a minimal inhibitory concentration (MIC) of 25 µg/mL (≈ 81.1 µM).
As for `O=[N+]([O-])c1ccc(-c2nnc3sc(Nc4ccccc4)nn23)o1`, the 50% inhibitory concentration (IC50) worked out at 4.38 µg/mL (≈ 13.3 µM) in the test on HCT-116 and 4.23 µg/mL (≈ 12.9 µM) with HepG2. Besides, the MBC was determined as 50 µg/mL (≈ 152 µM) in the test on Staphylococcus aureus and 100 µg/mL (≈ 305 µM) with Escherichia coli. For the same molecule, the MIC against Staphylococcus aureus came to 25 µg/mL (≈ 76.1 µM); against Escherichia coli, 50 µg/mL (≈ 152 µM).
For the molecule `O=[N+]([O-])c1ccc(-c2nnc3sc(Nc4ccc(F)cc4)nn23)o1`, the IC50 was 8.91 µg/mL (≈ 25.7 µM) in the test with HCT-116 and 11.3 µg/mL (≈ 32.6 µM) in the test on HepG2. For the same molecule, the results for the MBC against Staphylococcus aureus and with Escherichia coli were 50 µg/mL (≈ 144 µM) and 100 µg/mL (≈ 289 µM), respectively. The MIC with Staphylococcus aureus and in the test on Escherichia coli was 25 µg/mL (≈ 72.2 µM) each time.
On to `CCc1ccc(Nc2nn3c(-c4ccc([N+](=O)[O-])o4)nnc3s2)cc1`, for which the figures for the half-inhibitory concentration (IC50) in the test with HCT-116 and in the test with HepG2 were 6.65 µg/mL (≈ 18.7 µM) and 3.78 µg/mL (≈ 10.6 µM), respectively. In addition, the minimum bactericidal concentration (MBC) against Staphylococcus aureus and in the test on Escherichia coli was 50 µg/mL (≈ 140 µM) each time. Besides, the minimal inhibitory concentration (MIC) against Staphylococcus aureus and in the test on Escherichia coli was 25 µg/mL (≈ 70.2 µM) each time.
Consider `O=[N+]([O-])c1ccc(-c2nnc3n2N=C(c2ccccc2)CS3)o1`, for which, in the test with Staphylococcus aureus, the MBC stood at 200 µg/mL (≈ 611 µM) and the lowest concentration to inhibit growth (MIC) was 100 µg/mL (≈ 306 µM). Besides, in the test with Escherichia coli, the minimum bactericidal concentration (MBC) is 200 µg/mL (≈ 611 µM) and the lowest concentration to inhibit growth (MIC) was 50 µg/mL (≈ 153 µM).
In the test on Staphylococcus aureus, `O=[N+]([O-])c1ccc(-c2nnc3n2N=C(c2ccc(Cl)cc2)CS3)o1` came in with an MBC of 200 µg/mL (≈ 553 µM) and a minimum inhibitory concentration (MIC) of 25 µg/mL (≈ 69.1 µM). Also, in the test on Escherichia coli, the minimum bactericidal concentration (MBC) turned out to be 200 µg/mL (≈ 553 µM) and the minimal inhibitory concentration (MIC) was 25 µg/mL (≈ 69.1 µM).
As for `O=[N+]([O-])c1ccc(-c2nnc3n2N=C(c2ccc(Br)cc2)CS3)o1`, the MBC in the test on Staphylococcus aureus and against Escherichia coli was 200 µg/mL (≈ 492 µM) throughout. The MIC against Staphylococcus aureus and in the test on Escherichia coli was 25 µg/mL (≈ 61.5 µM) throughout.
On to `O=[N+]([O-])c1ccc(C2=Nn3c(nnc3-c3ccc([N+](=O)[O-])o3)SC2)cc1`, for which the values for the MBC against Staphylococcus aureus and against Escherichia coli were 100 µg/mL (≈ 269 µM) and 200 µg/mL (≈ 537 µM), respectively. Moreover, the MIC in the test on Staphylococcus aureus worked out at 50 µg/mL (≈ 134 µM); in the test on Escherichia coli, 25 µg/mL (≈ 67.1 µM).
Consider `COc1ccc(C2=Nn3c(nnc3-c3ccc([N+](=O)[O-])o3)SC2)cc1`, for which, in the test on Staphylococcus aureus, the MBC came to 200 µg/mL (≈ 560 µM) and the MIC was 50 µg/mL (≈ 140 µM). In the test on Escherichia coli, this molecule registered a minimal bactericidal concentration (MBC) of 200 µg/mL (≈ 560 µM) and an MIC of 25 µg/mL (≈ 70 µM).
For `CC1(C)S[C@@H]2[C@H](NC(=O)[C@H](N)c3ccccc3)C(=O)N2[C@H]1C(=O)O` [AMPICILLIN], in the test on Staphylococcus aureus, the MBC came to 50 µg/mL (≈ 143 µM) and the minimal inhibitory concentration (MIC) worked out at 25 µg/mL (≈ 71.5 µM). Further, in the test with Escherichia coli, the MBC turned out to be 25 µg/mL (≈ 71.5 µM) and it took 12.5 µg/mL (≈ 35.8 µM) to inhibit growth (MIC).
In the case of `COc1cccc2c1C(=O)c1c(O)c3c(c(O)c1C2=O)C[C@@](O)(C(=O)CO)C[C@@H]3O[C@H]1C[C@H](N)[C@H](O)[C@H](C)O1` [DOXORUBICIN], the IC50 was determined as 3.73 µg/mL (≈ 6.86 µM) in the test with HCT-116 and 5.5 µg/mL (≈ 10.1 µM) in the test with HepG2.
